Shown are actives, neighbours in structure and some others; about 1.7% of the full set was active somewhere.
Apaf1 inhib: inhibitors of human Apaf-1 apoptosome. O14727. reconstituted apoptosome caspase-3 activity, DEVD-Rh110 fluorescence. inhibition, % at 20 µM. 0.71% of 330,000 active; active means inhibition of at least 40% at 20 µM;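 further: plate controls were DMSO wells for no effect and DEVD-CHO caspase inhibitor wells for full effect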
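Material: biochemical Apaf-1 apoptosome reconstitution. Medium: Hepes buffer, pH 7.5. Also added: cytochrome c activation, bis-DEVD rhodamine 110 substrate. Timing: 30 min compound preincubation, 50 min activation, room temperature. Measured by: rhodamine 110 fluorescence at Ex 480/Em 540 nm.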
UBC13 inh: blocks human UBC13 polyubiquitin chain formation. P61088. TR-FRET. inhibition, % at 20 µM. 0.47% of 330,000 active; in the data active means inhibition above about 45%, passing the limit was not always enough
PREPL inhibitor: inhibitors of human prolyl oligopeptidase-like enzyme PREPL; recombinant PREPL, fluorescence polarization activity-based probe; inhibition, % at 5.96 µM; 0.68% of 320,000 active; AID 2751; in the data active means inhibition above about 43%;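 further: 0% = enzyme with DMSO and 100% = wells lacking enzyme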
ZTA counter: blocks Epstein-Barr virus ZTA, an EBNA-1 counter-screen; ZTA-DNA binding, fluorescence polarization; inhibition, % at 11 µM; 0.15% of 320,000 active; AID 2234; in the data active means inhibition above about 33%
EBNA-1 inhibitor: blocks EBNA-1 binding to DNA; EBNA-1 DNA binding, fluorescence polarization; inhibition, % at 14.8 µM; 0.34% of 300,000 active; in the data active means inhibition above about 28%
EBNA-1 confirm: EBNA-1 (EBV) inhibition, confirmation. AID 2292. shares compounds with EBNA-1 inhibitor. inhibition, % at 14.8 µM. Recombinant EBNA-1 DBD, Cy5-DNA fluorescence polarization. 35% of 830 active;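 active means mean inhibition across replicates above a set limit taken from the earlier primary screen, cut at about 28% in these data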;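 further: plate controls were EBNA-1 protein with DMSO for no effect and wells lacking EBNA-1 for full effect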
ZTA DNA inh trip: ZTA (EBV) inhibition, triplicate counter-screen. shares compounds with EBNA-1 inhibitor. Zta-ZRE DNA binding, Cy5 fluorescence polarization. inhibition, % at 11.1 µM. 830 tested, under 10 active. AID 2328;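 active means mean inhibition over triplicates above a set limit taken from the primary EBNA-1 screen, cut at about 37% in these data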;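 further: purified full length Zta protein with Cy5 labeled ZRE DNA probe; 0% = Zta with DMSO and 100% = wells lacking Zta protein; inhibitors lower polarization by freeing the labeled DNA probe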
An asterisk follows results filed as active.

What do the screens show for `O=C(Cn1cnc2c(nnn2Cc2ccc(Cl)cc2)c1=O)OCc1ccccc1`?
Apaf1 inhib: 2.4; UBC13 inh: 13.5; PREPL inhibitor: -4.6; ZTA counter: 1.5; EBNA-1 inhibitor: 29.9*; EBNA-1 confirm: 12.1; ZTA DNA inh trip: 6.5

What do the screens show for `Cc1ccc(OCC(=O)NC(=S)Nc2cccc(NC(=O)c3ccccc3)c2)cc1`?
Apaf1 inhib: -7.0; UBC13 inh: 9.4; PREPL inhibitor: -10.3; ZTA counter: 14.3; EBNA-1 inhibitor: 28.8*; EBNA-1 confirm: 16.7; ZTA DNA inh trip: -6.2

How did O=C(Nc1ccc(OC(F)F)cc1)c1ncc(Cl)c(Cl)c1Cl do in these assays?
Apaf1 inhib: 14.9; UBC13 inh: -9.1; PREPL inhibitor: 17.7; ZTA counter: -3.8; EBNA-1 inhibitor: 7.8

Results for O=C(CCn1c(=O)oc2ccccc21)NC1=NCCS1 ?
Apaf1 inhib: -2.8; UBC13 inh: 1.2; PREPL inhibitor: 10.4; ZTA counter: -9.9; EBNA-1 inhibitor: 9.2

Results for CC(=O)OCCN(C)c1cc(SC(C)C)c2nonc2c1[N+](=O)[O-] ?
Apaf1 inhib: 0.6; UBC13 inh: -25.8; PREPL inhibitor: 5.3; ZTA counter: -5.4; EBNA-1 inhibitor: -15.0

What do the screens show for `CCOc1ccc(NC(=O)Cn2nnc(C(=O)NCc3ccc(OC)cc3)c2N)cc1`?
Apaf1 inhib: -18.1; UBC13 inh: 0.4; PREPL inhibitor: -0.8; ZTA counter: 19.7; EBNA-1 inhibitor: 1.2

Results for Cn1nccc1C(=O)N1CCCC(C(=O)c2cccc3ccccc23)C1 (stereo not given) ?
Apaf1 inhib: -2.7; UBC13 inh: -12.8; PREPL inhibitor: 8.3; ZTA counter: -5.3; EBNA-1 inhibitor: 39.5*; EBNA-1 confirm: -3.1; ZTA DNA inh trip: 4.2

What do the screens show for `COc1ccc(Nc2nnc(SCC(=O)c3cc4ccccc4o3)s2)cc1`?
Apaf1 inhib: -1.9; UBC13 inh: -9.9; PREPL inhibitor: -15.5; ZTA counter: -6.6; EBNA-1 inhibitor: 44.1*; EBNA-1 confirm: 36.9*; ZTA DNA inh trip: 2.1

Results for CN=C1SC(CC(=O)Nc2c(C)cccc2C)C(=O)N1/N=C/c1cccs1 (stereo not given) ?
Apaf1 inhib: 2.0; UBC13 inh: 8.0; PREPL inhibitor: 23.9; ZTA counter: 4.3; EBNA-1 inhibitor: 35.6*; EBNA-1 confirm: 5.2; ZTA DNA inh trip: -4.9

Results for CO/N=C(/c1nonc1N)N1CCN(c2ccc([N+](=O)[O-])cc2)CC1 ?
Apaf1 inhib: -10.0; UBC13 inh: -1.3; PREPL inhibitor: 4.0; ZTA counter: -2.9; EBNA-1 inhibitor: 33.3*; EBNA-1 confirm: 7.4; ZTA DNA inh trip: 1.0

How did C=C(C)CNC(=S)Nc1cccc2cnccc12 do in these assays?
Apaf1 inhib: -3.5; UBC13 inh: -12.6; PREPL inhibitor: 16.6; ZTA counter: -4.9; EBNA-1 inhibitor: -1.8

What do the screens show for `CCOC(=O)c1[nH]c2ccccc2c1NC(=O)c1ccc2c(c1)OCO2`?
Apaf1 inhib: 13.5; UBC13 inh: 12.4; PREPL inhibitor: 9.1; ZTA counter: 3.5; EBNA-1 inhibitor: 31.9*; EBNA-1 confirm: 19.5; ZTA DNA inh trip: -10.4

What do the screens show for `CS(=O)(=O)N(CCc1ccccc1)CC(=O)NCc1cccnc1`?
Apaf1 inhib: -6.6; UBC13 inh: 0.3; PREPL inhibitor: -3.8; ZTA counter: 14.7; EBNA-1 inhibitor: 1.4

What do the screens show for `O=C(c1ccco1)N1CCN(C(=O)c2ccccc2[N+](=O)[O-])CC1`?
Apaf1 inhib: 4.0; UBC13 inh: -6.5; PREPL inhibitor: 9.2; ZTA counter: -7.8; EBNA-1 inhibitor: -10.4

Results for Cc1ccc(CN(c2ccc(C(=O)NCc3ccc4c(c3)OCO4)cc2)S(C)(=O)=O)cc1 ?
Apaf1 inhib: 2.9; UBC13 inh: 5.4; PREPL inhibitor: -13.4; ZTA counter: 2.1; EBNA-1 inhibitor: 34.7*; EBNA-1 confirm: 13.6; ZTA DNA inh trip: -3.3

Results for COc1ccc(NC(=O)CN(C)C(=O)c2cc(-c3ccc(OC)cc3)nc3ccccc23)cc1 ?
Apaf1 inhib: 13.4; UBC13 inh: 12.5; PREPL inhibitor: -11.1; ZTA counter: 3.0; EBNA-1 inhibitor: 31.4*; EBNA-1 confirm: 0.1; ZTA DNA inh trip: -3.5

How did CCOC(=O)c1nn(-c2ccccc2)c(=O)c2c(NC(C)=O)scc12 do in these assays?
Apaf1 inhib: -6.9; UBC13 inh: -3.3; PREPL inhibitor: -0.2; ZTA counter: 3.6; EBNA-1 inhibitor: -2.3

What do the screens show for `CC(C)(C)N(Cc1ccccc1)C(=O)COC(=O)CN1C(=O)C2CC=CCC2C1=O` (stereo not given)?
Apaf1 inhib: 10.3; UBC13 inh: 2.9; PREPL inhibitor: 12.3; ZTA counter: 2.5; EBNA-1 inhibitor: 8.8

Results for COc1cc(NC(=O)CN2CCCCC2)c(C)cc1[N+](=O)[O-] ?
Apaf1 inhib: -0.1; UBC13 inh: -4.3; PREPL inhibitor: -2.7; ZTA counter: 1.2; EBNA-1 inhibitor: 4.3

Results for CN(Cc1ccccc1)S(=O)(=O)c1ccc(Cl)c(C(=O)NCc2ccncc2)c1 ?
Apaf1 inhib: 6.4; UBC13 inh: 6.3; PREPL inhibitor: 15.7; ZTA counter: -7.0; EBNA-1 inhibitor: -0.9

What do the screens show for `O=C(Nc1ccc(S(=O)(=O)Nc2nccs2)cc1)c1ccc(N2C(=O)c3ccccc3C2=O)cc1`?
Apaf1 inhib: 7.0; UBC13 inh: -7.3; PREPL inhibitor: -3.3; ZTA counter: -2.3; EBNA-1 inhibitor: 61.4*; EBNA-1 confirm: 24.9; ZTA DNA inh trip: 30.9

Results for O=C(CCN1C(=O)/C(=C/c2ccco2)SC1=S)Nc1ccc(C(=O)O)c(O)c1 ?
Apaf1 inhib: 6.9; UBC13 inh: -2.0; PREPL inhibitor: 5.3; ZTA counter: 27.1; EBNA-1 inhibitor: -5.4

How did Cc1ccc(N2CC(C(=O)Nc3nnc(SCC(=O)Nc4cc(C)on4)s3)CC2=O)cc1 (stereo not given) do in these assays?
Apaf1 inhib: -0.1; UBC13 inh: 0.9; PREPL inhibitor: 4.2; ZTA counter: 11.4; EBNA-1 inhibitor: 34.4*; EBNA-1 confirm: 8.6; ZTA DNA inh trip: -4.1

Results for CS(=O)(=O)N(CC(=O)NCCSCc1cccc(Cl)c1)c1ccccc1F ?
Apaf1 inhib: 11.4; UBC13 inh: -6.8; PREPL inhibitor: 20.9; ZTA counter: -9.2; EBNA-1 inhibitor: -14.5

Results for O=C(COc1ccccc1)NCc1ccc(-n2cccc2)cc1 ?
Apaf1 inhib: 14.7; UBC13 inh: 8.3; PREPL inhibitor: -9.1; ZTA counter: -6.3; EBNA-1 inhibitor: 91.8*; EBNA-1 confirm: 41.6*; ZTA DNA inh trip: 16.5

How did CCCn1c(C)cc(/C=C(\C#N)C(=O)OCC(=O)Nc2cccc(S(N)(=O)=O)c2)c1C do in these assays?
Apaf1 inhib: -24.0; UBC13 inh: -5.8; PREPL inhibitor: -3.6; ZTA counter: 16.1
